Measured values from different studies.
Each line is one published result; the experiments were not run side by side.
Target: Platelet-derived growth factor receptor beta (PDGFRB, Homo sapiens, UniProt P09619)

CN(C)c1nccc(-c2cnc3ncccn23)n1  remaining binding (binding; 1 µM): 90%
O=C(NCCCN1CCOCC1)c1ccc(Nc2nccc(-c3cc4ccccc4s3)n2)cc1  remaining binding (binding; competition with immobilised ligand; 1 µM): 13%
COc1ccc2c(c1)O[C@@H](c1ccc(OC)c(OC)c1)C[C@H]2NC(=O)C1(c2ccc3c(c2)OC(F)(F)O3)CC1  remaining binding (cell-free assay; competition with immobilised ligand; 1 µM): 100%
c1cnn2ncc(-c3ccnc(N4CCC45COC5)n3)c2c1  remaining binding (binding; 1 µM): 78%
c1cncc(-c2cccc(Nc3nccc(NC4CCCCC4)n3)c2)c1  remaining binding (binding; competition with immobilised ligand; 10 µM): 0%
CC(=O)C1=C(C)N(c2cccc(C(F)(F)F)c2)C(=O)N[C@@H]1c1ccc(C#N)nc1  remaining binding (cell-free assay; competition with immobilised ligand; 1 µM): 94%
C[C@@H]1CCN(c2nccc(-c3cnn4ncccc34)n2)C1  remaining binding (binding; 1 µM): 100%
CNC(=O)[C@@H]1CC[C@@H](n2c(-c3ccc4cnccc4c3)nc3ccc(C(=O)NCc4cccc(C(N)=O)c4)cc32)C1  remaining binding (binding; competition with immobilised ligand; 1 µM): 100%
CCC(=N\O)/C(C)=C/c1ccc(F)cc1  remaining binding (cell-free assay; competition with immobilised ligand; 1 µM): 100%
C[C@@H]1CN(c2ccc3ncc(-c4ccc5[nH]nc(C6CC6)c5c4)n3n2)C[C@H](C)O1  remaining binding (binding; competition with immobilised ligand; 50 nM): 87%
N[C@@H]1CCN(c2nccc(-c3cnn4ncccc34)n2)C1  remaining binding (binding; 1 µM): 100%
O=C(NCCCN1CCOCC1)c1ccc(Nc2ncc(Cl)c(-c3ccc(Cl)s3)n2)cc1  remaining binding (binding; competition with immobilised ligand; 1 µM): 0.05%
FC(F)(F)c1ccc2c(c1)nc(-c1cccnc1)n2C1CC1  remaining binding (cell-free assay; competition with immobilised ligand; 1 µM): 100%
Nc1ncc2c(n1)-c1c([nH]c3ccc(C#CC4CC4)cc13)CCCC2  remaining binding (binding; competition with immobilised ligand; 1 µM): 100%
COc1ccnn2ncc(-c3ccnc(N(C)C)n3)c12  remaining binding (binding; 1 µM): 100%
Cc1nccc(COC(=O)N2C[C@@H]3[C@@H](CNC(=O)c4ccc5[nH]nnc5c4)[C@@H]3C2)n1  remaining binding (cell-free assay; competition with immobilised ligand; 1 µM): 84%
CN(C)c1nccc(-c2cnn3ncccc23)n1  remaining binding (binding; 1 µM): 100%
O=C(c1ccc(Nc2ncc(Cl)c(-c3cc4ccccc4s3)n2)cc1)N1CCC(N2CCCC2)CC1  remaining binding (binding; competition with immobilised ligand; 1 µM): 1.9%
CC(C)(C)c1ccc(-c2nc(CBr)nn2-c2cccc(O)c2)cc1  remaining binding (cell-free assay; competition with immobilised ligand; 10 µM): 86%
CC(=O)Nc1c(C(C)=O)c(=O)n(C)c2nc(-c3ccc(Cl)cc3Cl)c(-c3ccc(Cl)cc3)cc12  remaining binding (cell-free assay; competition with immobilised ligand; 1 µM): 100%
COc1cnc(Nc2cccc(S(N)(=O)=O)c2)nc1N1CCN(c2ccccc2)C(=O)C1  remaining binding (binding; competition with immobilised ligand; 1 µM): 94%
CC(=O)N1CCC(c2ccc(C(=O)NC(=N)N)cc2C(F)(F)F)CC1  remaining binding (cell-free assay; competition with immobilised ligand; 1 µM): 100%
O=C(NCC1CCOCC1)c1n[nH]cc1NC(=O)c1c(F)cccc1F  remaining binding (binding; competition with immobilised ligand; 1 µM): 99%
CCOCCn1cc(C(=O)Nc2ccc(-n3nc(-c4cccnc4)cc3C(F)(F)F)cn2)ccc1=O  remaining binding (cell-free assay; competition with immobilised ligand; 1 µM): 88%
CCN1CCN(Cc2ccc(C(=O)Nc3ccc(C)c(Oc4ccc5c(c4)CC(=O)N5)c3)cc2C(F)(F)F)CC1  remaining binding (binding; competition with immobilised ligand; 1 µM): 0.85%
